From ChEMBL document CHEMBL4041526, “Discovery of 2H-Chromen-2-one Derivatives as G Protein-Coupled Receptor-35 Agonists” (J Med Chem, 2017)
Activity calls are given as the source filed them. The calls are words filed in the database; no cut-off is given here.

Experiments:
[1] = biological target: T1, G-protein coupled receptor 35 (Homo sapiens, UniProt Q9HC97); assay: Agonist activity at GPR35 in human HT-29 cells assessed as induction of cell desensitization to 1 uM zaprinast preincubated for 1 hr followed by zaprinast stimulation measured after 8 minutes by DMR assay; assay type: cell-based
T1 sequence (Q9HC97 whole entry): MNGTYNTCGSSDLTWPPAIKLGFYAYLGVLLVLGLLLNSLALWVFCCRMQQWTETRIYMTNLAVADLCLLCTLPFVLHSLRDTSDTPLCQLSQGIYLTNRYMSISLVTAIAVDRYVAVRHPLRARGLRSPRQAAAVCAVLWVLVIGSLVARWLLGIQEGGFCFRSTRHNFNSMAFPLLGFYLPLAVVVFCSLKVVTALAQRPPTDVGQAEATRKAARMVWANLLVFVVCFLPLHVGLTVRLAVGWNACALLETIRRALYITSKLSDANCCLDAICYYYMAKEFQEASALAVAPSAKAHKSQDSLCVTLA
Summary of the method: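 Desensitization format in HT-29 cells on resonant waveguide grating biosensor plates, held in HBSS. […] Mean ± sd, two independent measurements, each with four replicates (n=8).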

[2] = biological target: T1, G-protein coupled receptor 35; assay: Agonist activity at GPR35 in human HT-29 cells in presence of antagonist ML-145 by DMR assay; assay type: cell-based
Summary of the method: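 HT-29 DMR antagonist format: ML-145 was titrated against the coumarin agonist, each agonist given at its EC80–EC100 dose. Cells were kept in HBSS and equilibrated 1 h in the reader. IC50 was calculated from the DMR amplitude at 8 min post-stimulation. Mean ± sd, two independent measurements × four replicates (n=8).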

[3] = biological target: T1, G-protein coupled receptor 35; assay: Agonist activity at GPR35 in human HT-29 cells by DMR assay; assay type: cell-based
Summary of the method: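 HT-29 cells with endogenous GPR35, grown in McCoy's 5A with 10% FBS at 37 °C/5% CO2, seeded overnight to a confluent monolayer on resonant waveguide grating biosensor plates. Cells were washed, kept in HBSS for 1 h in the reader, and given a 2 min baseline before compound addition. Mean ± sd, two independent runs × four replicates (n=8).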

[4] = biological target: T1, G-protein coupled receptor 35; assay: Agonist activity at human GPR35 expressed in CHO-K1 cells after 90 mins by beta-arrestin 2 recruitment assay; assay type: cell-based
[5] = biological target: T1, G-protein coupled receptor 35; assay: Agonist activity at TEV protease cleavage site linked GAL4-VP16-fused GPR35 in human Tango GPR35-bla U2OS cells assessed as induction of TEV protease-tagged beta-arrestin recruitment incubated for 5 hrs by beta-lactamase reporter gene assay
[6] = biological target: T1, G-protein coupled receptor 35; assay: Agonist activity at TEV protease cleavage site linked GAL4-VP16-fused GPR35 in human Tango GPR35-bla U2OS cells assessed as induction of TEV protease-tagged beta-arrestin recruitment incubated for 5 hrs by beta-lactamase reporter gene assay relative to zaprinast
[7] = biological target: T1, G-protein coupled receptor 35; assay: Agonist activity at human GPR35 expressed in CHO-K1 cells by DMR assay; assay type: cell-based
[8] = biological target: Hydroxycarboxylic acid receptor 2 (Homo sapiens) (UniProt Q8TDS4); assay: Agonist activity at GPR109a receptor in human A431 cells at 1 uM preincubated for 1 hr followed by niacin addition by DMR assay; assay type: cell-based
Hydroxycarboxylic acid receptor 2 (Homo sapiens), sequence (Q8TDS4 whole entry): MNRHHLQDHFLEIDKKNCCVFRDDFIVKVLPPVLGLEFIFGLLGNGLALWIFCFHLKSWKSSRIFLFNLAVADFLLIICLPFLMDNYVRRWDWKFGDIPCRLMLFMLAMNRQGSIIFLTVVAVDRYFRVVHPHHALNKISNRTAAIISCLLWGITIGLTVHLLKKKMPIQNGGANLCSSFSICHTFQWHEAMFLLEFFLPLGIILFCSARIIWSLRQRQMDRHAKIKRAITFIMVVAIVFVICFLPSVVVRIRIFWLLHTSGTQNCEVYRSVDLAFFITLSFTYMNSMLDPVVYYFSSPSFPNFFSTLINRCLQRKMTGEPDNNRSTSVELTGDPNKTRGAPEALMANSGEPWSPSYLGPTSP

[9] = biological target: T2, Type-1 angiotensin II receptor (Homo sapiens) (UniProt P30556); assay: Agonist activity at angiotensin AT1 receptor in human A549 cells at 1 uM preincubated for 1 hr followed by angiotensin 2 addition by DMR assay; assay type: cell-based
T2 sequence (whole entry): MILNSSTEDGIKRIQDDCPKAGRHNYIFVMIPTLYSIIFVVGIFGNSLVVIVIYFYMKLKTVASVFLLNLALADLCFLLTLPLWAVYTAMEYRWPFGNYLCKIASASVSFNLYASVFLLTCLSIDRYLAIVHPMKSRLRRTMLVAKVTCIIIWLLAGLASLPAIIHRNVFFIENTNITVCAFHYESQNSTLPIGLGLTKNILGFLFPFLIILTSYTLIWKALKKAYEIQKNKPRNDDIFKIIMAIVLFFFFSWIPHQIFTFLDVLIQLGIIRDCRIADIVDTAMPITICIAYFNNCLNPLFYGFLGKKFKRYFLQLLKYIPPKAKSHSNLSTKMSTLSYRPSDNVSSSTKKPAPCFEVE

[10] = biological target: Histamine H1 receptor (Homo sapiens) (UniProt P35367); assay: Agonist activity at histamine H1 receptor in human A431 cells at 1 uM preincubated for 1 hr followed by histamine addition by DMR assay; assay type: cell-based
Histamine H1 receptor (Homo sapiens), sequence (P35367 whole entry): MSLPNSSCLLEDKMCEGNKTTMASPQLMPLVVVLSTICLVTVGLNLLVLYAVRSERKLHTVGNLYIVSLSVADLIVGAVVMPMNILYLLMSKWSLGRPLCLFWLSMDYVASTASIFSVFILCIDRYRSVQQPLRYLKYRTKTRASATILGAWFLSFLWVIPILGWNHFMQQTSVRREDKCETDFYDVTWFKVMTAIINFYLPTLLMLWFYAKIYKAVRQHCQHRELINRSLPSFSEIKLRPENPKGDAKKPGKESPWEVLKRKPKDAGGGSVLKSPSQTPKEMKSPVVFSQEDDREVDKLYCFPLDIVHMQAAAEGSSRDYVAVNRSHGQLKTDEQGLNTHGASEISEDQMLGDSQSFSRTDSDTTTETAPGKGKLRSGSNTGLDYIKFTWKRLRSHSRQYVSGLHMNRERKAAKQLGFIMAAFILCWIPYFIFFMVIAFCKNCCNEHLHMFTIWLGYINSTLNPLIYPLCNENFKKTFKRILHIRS

[11] = biological target: T3, B2 bradykinin receptor (Homo sapiens) (UniProt P30411); assay: Agonist activity at bradykinin B2 receptor in human A549 cells at 1 uM preincubated for 1 hr followed by bradykinin addition by DMR assay; assay type: cell-based
T3 sequence (whole entry): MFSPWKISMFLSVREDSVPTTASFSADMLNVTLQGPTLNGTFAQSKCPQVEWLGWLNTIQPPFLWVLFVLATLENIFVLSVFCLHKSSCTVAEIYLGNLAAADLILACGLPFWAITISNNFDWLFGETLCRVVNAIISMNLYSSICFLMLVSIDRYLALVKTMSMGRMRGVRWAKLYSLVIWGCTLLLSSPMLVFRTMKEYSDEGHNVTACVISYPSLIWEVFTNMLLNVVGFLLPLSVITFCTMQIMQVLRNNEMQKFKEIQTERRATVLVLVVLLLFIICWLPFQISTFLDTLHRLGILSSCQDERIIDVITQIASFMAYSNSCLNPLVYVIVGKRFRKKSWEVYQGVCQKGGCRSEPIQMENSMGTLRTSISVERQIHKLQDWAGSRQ

[12] = biological target: Beta-2 adrenergic receptor (Homo sapiens) (UniProt P07550); assay: Agonist activity at beta2 adrenergic receptor in human A431 cells at 1 uM preincubated for 1 hr followed by epinephrine addition by DMR assay; assay type: cell-based
Beta-2 adrenergic receptor (Homo sapiens), sequence (P07550 whole entry, looked up): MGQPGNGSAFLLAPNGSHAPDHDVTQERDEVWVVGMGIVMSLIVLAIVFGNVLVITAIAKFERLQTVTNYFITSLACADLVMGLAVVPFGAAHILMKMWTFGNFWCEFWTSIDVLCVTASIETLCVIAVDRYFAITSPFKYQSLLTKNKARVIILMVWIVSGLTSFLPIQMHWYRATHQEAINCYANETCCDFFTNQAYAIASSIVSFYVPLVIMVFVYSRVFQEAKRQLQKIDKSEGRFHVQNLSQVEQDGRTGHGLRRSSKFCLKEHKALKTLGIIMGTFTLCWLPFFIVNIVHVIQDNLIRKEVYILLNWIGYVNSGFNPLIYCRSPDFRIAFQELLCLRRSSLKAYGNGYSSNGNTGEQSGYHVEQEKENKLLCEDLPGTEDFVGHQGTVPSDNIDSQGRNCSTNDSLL

| Activity [2] | EC50 ([3]; read-out: EC50) | Structure (SMILES) | IC50 [1] | further results |
| --- | --- | --- | --- | --- |
| inactive | 890 nM | COc1c(Br)cc2cc(C(=O)O)c(=O)oc2c1Br | 750 nM | – |
| inactive | 8610 nM | N#Cc1cc2cc(Cl)cc(Cl)c2oc1=O | 8610 nM | – |
| inactive | 8220 nM | COc1c(Br)cc2cc(C#N)c(=O)oc2c1Br | 590 nM | – |
| inactive | 710 nM | O=c1oc2cc(O)c(Br)cc2cc1-c1nnn[nH]1 | 483 nM | – |
| inactive | 2020 nM | O=C(O)c1cc2cc(Cl)cc(Cl)c2oc1=O | 2300 nM | – |
| inactive | 2330 nM | N#Cc1cc2cc(Br)c(O)c(Br)c2oc1=O | 2890 nM | – |
| – | – | CC(C)c1ccc2oc3nc(N)c(C(=O)O)cc3c(=O)c2c1 [AMLEXANOX] | – | EC50 [4]: 4000 nM |
| inactive | 1750 nM | O=C(O)c1cc2cc(Br)cc(Br)c2oc1=O | 1080 nM | – |
| inactive | 21400 nM | N#Cc1cc2cc(Cl)ccc2oc1=O | 21400 nM | – |
| inactive | 2910 nM | COc1c(Br)cc2cc(C#N)c(=O)oc2c1[N+](=O)[O-] | 1690 nM | – |
| inactive | 13500 nM | O=C(O)c1cc2cc(Cl)ccc2oc1=O | 13200 nM | – |
| inactive | 150 nM | O=C(O)c1cc2cc(Br)c(O)c(Br)c2oc1=O | 56 nM | EC50 [5]: 3630 nM; Efficacy [6]: 168% |
| inactive | 68 nM | O=c1oc2c(Br)c(O)c(Br)cc2cc1-c1nnn[nH]1 | 23 nM | EC50 [5]: 1540 nM; Efficacy [6]: 126%; EC50 ([3]; read-out: pEC50 (converted)): 66.7 nM |
| inactive | 92300 nM | O=C(O)c1cc2ccccc2oc1=O [COUMARIN-3-CARBOXYLIC ACID] | 100000 nM | – |
| inactive | 330 nM | O=c1oc2c([N+](=O)[O-])cc(Br)cc2cc1-c1nnn[nH]1 | 330 nM | – |
| – | – | O=C(O)c1cc(=O)c2c(OCC(O)COc3cccc4oc(C(=O)O)cc(=O)c34)cccc2o1 [CROMOLYN] | – | EC50 [7]: 52 nM; EC50 [4]: 7000 nM |
| inactive | 14 nM | O=c1oc2c([N+](=O)[O-])c(O)c([N+](=O)[O-])cc2cc1-c1nnn[nH]1 | 13 nM | EC50 [5]: 288 nM; Efficacy [6]: 107% |

| Activity [2] | EC50 ([3]; read-out: EC50) | Structure (SMILES) | IC50 [1] | further results |
| --- | --- | --- | --- | --- |
| inactive | 10800 nM | O=C(O)c1cc2cc(Br)ccc2oc1=O | 11300 nM | – |
| inactive | 17700 nM | N#Cc1cc2cc(Br)cc(Br)c2oc1=O | 14900 nM | – |
| inactive | 14800 nM | COc1cc2oc(=O)c(-c3nnn[nH]3)cc2cc1Br | 14100 nM | – |
| inactive | 700 nM | N#Cc1cc2cc(Br)cc([N+](=O)[O-])c2oc1=O | 650 nM | – |
| inactive | 51 nM | O=C(O)c1cc2cc(Br)c(O)c([N+](=O)[O-])c2oc1=O | 31 nM | EC50 [5]: 479 nM; Efficacy [6]: 111% |
| – | – | N#Cc1cc2ccccc2oc1=O | – | EC50 [3]: Not Active |
| – | – | N#Cc1cc(NC(=O)C(=O)O)c(Cl)c(NC(=O)C(=O)O)c1 [LODOXAMIDE] | – | EC50 [4]: 4000 nM |
| inactive | 9270 nM | N#Cc1cc2cc(Br)c(O)cc2oc1=O | 9330 nM | – |
| inactive | 6760 nM | O=c1oc2ccccc2cc1-c1nn[nH]n1 | 5080 nM | – |
| inactive | 4270 nM | O=C(O)c1cc2cc(Br)cc([N+](=O)[O-])c2oc1=O | 3750 nM | – |
| inactive | 4340 nM | O=C(O)c1cc2cc(Br)c(O)cc2oc1=O | 3760 nM | – |
| inactive | 2660 nM | COc1c(Br)cc2cc(-c3nnn[nH]3)c(=O)oc2c1[N+](=O)[O-] | 2820 nM | – |
| inactive | 5.8 nM | O=c1oc2c([N+](=O)[O-])c(O)c(Br)cc2cc1-c1nnn[nH]1 | 8.6 nM | Activity [8]: inactive; Activity [1]: Dose-dependent effect; EC50 [5]: 197 nM; Efficacy [6]: 104%; Activity [9]: inactive; Activity [10]: inactive; Activity [11]: inactive; Activity [12]: inactive |
| inactive | 930 nM | O=c1oc2c(Br)cc(Br)cc2cc1-c1nnn[nH]1 | 380 nM | EC50 [5]: 7050 nM; Efficacy [6]: 81.3% |
| – | – | CCCOc1ccccc1-c1nc2[nH]nnc2c(=O)[nH]1 | – | Efficacy [6]: 100% |
| inactive | 1410 nM | COc1c(Br)cc2cc(-c3nnn[nH]3)c(=O)oc2c1Br | 460 nM | EC50 [5]: 14100 nM; Efficacy [6]: 86.4% |
